The results in this text go back to the array DNA melting data of Ke et al. (doi:10.1101/2024.01.08.574731).

Series [1] can be described thus: folding enthalpy; higher = less favourable; fluorescence melt of hairpins on a sequencing array, two-state fit. As to conditions: sodium 0.088 M. The method, boiled down:
(§1)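 Two-state fits, bootstrapped, provided melting temperature and folding enthalpy from Cy3 fluorescence normalised to pre-quench Cy3 and to control constructs. Library hairpins with annealed Cy3 and quencher oligos were imaged on a sequenced MiSeq flow cell in 50 mM Na-HEPES pH 8.0, 25 mM NaCl, at 2.5 °C intervals up to 60 °C. Four replicates were combined with inverse-variance weighting. A 9.35 °C upward shift was applied to fitted temperatures to match UV melts.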

Series [2] can be described thus: melting temperature; fluorescence melt of hairpins on a sequencing array, two-state fit, raised by 9.35 °C to match UV melts. As to conditions: sodium 0.088 M. The procedure, abridged: as §1

With GCCGTTGGAAACAGCGGC ((((.((....)).)))), in series [1], the folding enthalpy is -39.8 kcal/mol. Besides, the Tm in series [2] stood at 60.3 °C.

With GCCGTTGGAAACGATGGC (((.(.(....).).))), the folding enthalpy in series [1] was -23.1 kcal/mol. Also, in series [2], the Tm is 42.9 °C.

GCCTAAGGAAACTTGGGC (((.(((....))).))): the folding enthalpy in series [1] is -37 kcal/mol. Moreover, the Tm in series [2] is 48.9 °C.

On to GCCTAATCGAAAGATGGC (((..(((....)))))), for which the folding enthalpy in series [1] is -27.4 kcal/mol. In addition, in series [2], the Tm is 44.1 °C.

For the sequence GCCTACGAAAGTACGGC ((((((....))).))), the folding enthalpy in series [1] is -28.8 kcal/mol. For the same sequence, the Tm in series [2] stood at 51.5 °C.

For the sequence GCCTACGGAAACGTAAGC ((.((((....)))).)), the folding enthalpy in series [1] was -19.8 kcal/mol. Besides, the Tm in series [2] was found to be 36.1 °C.

Take GCCTAGCGAAAGCTAAGC ((.((((....)))).)): in series [1], the folding enthalpy is -17.1 kcal/mol. In addition, the Tm in series [2] came to 48.9 °C.

As to GCCTAGCGAAAGCTCTGC ((..(((....)))..)), the folding enthalpy in series [1] was -11.7 kcal/mol. Also, the Tm in series [2] worked out at 34.3 °C.

In the case of GCCTAGCGAAAGCTGGC (((.(((....)))))), the folding enthalpy in series [1] was -29.2 kcal/mol. The Tm in series [2] stood at 64.8 °C.

GCCTAGCGAAAGCTTTGC ((..(((....)))..)): in series [1], the folding enthalpy was -12 kcal/mol. Besides, the Tm in series [2] was determined as 33.4 °C.

Take GCCTAGGCGAAAGCCGGC (((..(((....)))))): the folding enthalpy in series [1] is -13.3 kcal/mol. In series [2], the Tm was determined as 65.8 °C.

On to GCCTAGGGAAACCCAGGC ((((.((....)).)))), for which the folding enthalpy in series [1] was -31.6 kcal/mol. Further, the Tm in series [2] came to 50.6 °C.

As to GCCTAGGGAAACTTAGGC (((((.(....).))))), in series [1], the folding enthalpy is -31.6 kcal/mol. In addition, in series [2], the Tm worked out at 47.5 °C.

As for GCCTATGGAAACATAAGC ((.((((....)))).)), in series [1], the folding enthalpy was -15.6 kcal/mol. Besides, the Tm in series [2] is 27.6 °C.

On to GCCTCATCGAAAGATGGC (((..(((....)))))), for which the folding enthalpy in series [1] is -10.1 kcal/mol. Also, the Tm in series [2] was determined as 43.8 °C.

GCCTCCCGAAAGGGTGGC (((.(((....))).))): the folding enthalpy in series [1] was -36.1 kcal/mol. In addition, the Tm in series [2] turned out to be 67.9 °C.

GCCTCCGAAAGGACCGGC ((((((....)))..))): the folding enthalpy in series [1] is -25 kcal/mol. Further, the Tm in series [2] is 43.1 °C.

In the case of GCCTCCGGAAACGGGGGC (((.(((....))).))), in series [1], the folding enthalpy was -31 kcal/mol. The Tm in series [2] was 67.1 °C.

Consider GCCTCCTCGAAAGAGGGC (((..(((....)))))), for which the folding enthalpy in series [1] was -9.35 kcal/mol. In addition, the Tm in series [2] was 43.9 °C.

GCCTCGCGAAAGCAAGGC ((((.((....)).)))): in series [1], the folding enthalpy is -30 kcal/mol. Besides, the Tm in series [2] is 65.1 °C.

For GCCTCGCGAAAGCCAAGC ((.(.((....)).).)), the folding enthalpy in series [1] is -6.14 kcal/mol. The Tm in series [2] was 28.4 °C.

On to GCCTCGCGAAAGCGAAGC ((.((((....)))).)), for which the folding enthalpy in series [1] was -18.7 kcal/mol. In addition, in series [2], the Tm is 56.5 °C.

Regarding GCCTCGCGAAAGCTAGGC ((((.((....)).)))), the folding enthalpy in series [1] was -33 kcal/mol. In addition, in series [2], the Tm was 65.2 °C.

For GCCTCGCGAAAGCTCGGC (((..((....))..))), the folding enthalpy in series [1] is -26.6 kcal/mol. In addition, in series [2], the Tm was determined as 46.4 °C.

Take GCCTCGCGAAAGCTGGGC (((..((....))..))): the folding enthalpy in series [1] is -22.2 kcal/mol. Besides, the Tm in series [2] came out at 55.4 °C.

Take GCCTCGGCGAAAGCCGGC (((..(((....)))))): the folding enthalpy in series [1] is -4.13 kcal/mol. In series [2], the Tm came to 54.4 °C.

Regarding GCCTCGGGAAACCAAGGC ((((.((....)).)))), the folding enthalpy in series [1] is -34.9 kcal/mol. In addition, the Tm in series [2] was found to be 47.6 °C.

In the case of GCCTCGGGAAACCGAAGC ((.((((....)))).)), in series [1], the folding enthalpy is -23.9 kcal/mol. In addition, in series [2], the Tm is 44.6 °C.

On to GCCTGAACGAAAGTTGGC (((..(((....)))))), for which, in series [1], the folding enthalpy was -23.2 kcal/mol. In addition, the Tm in series [2] came to 45.5 °C.

With GCCTGAGGAAACTCGGGC (((.(((....))).))), the folding enthalpy in series [1] is -40.8 kcal/mol. The Tm in series [2] was determined as 57.4 °C.
